The source made the active and inactive calls. The rule behind the calls is not given here.
Experiments:
Protein smoothened = Protein smoothened (Mus musculus, UniProt P56726); experiment: Inhibition of Smo-mediated Hh signalling pathway in mouse Shh Light2 cells by Gli-luciferase reporter gene assay; assay type: cell-based
Summary of the method: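 Light II cells (NIH-3T3 stably carrying a Gli-responsive firefly luciferase reporter plus a Renilla luciferase vector), seeded in 96-well plates and treated. Firefly/Renilla activity in the lysates read by dual luciferase assay on a luminometer. IC50 is the mean ± SD of three separate experiments.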

[1] = molecular target: Voltage-gated inwardly rectifying potassium channel KCNH2 (Homo sapiens, UniProt Q12809); experiment: Inhibition of human ERG
Chain of Voltage-gated inwardly rectifying potassium channel KCNH2 (Q12809 whole entry): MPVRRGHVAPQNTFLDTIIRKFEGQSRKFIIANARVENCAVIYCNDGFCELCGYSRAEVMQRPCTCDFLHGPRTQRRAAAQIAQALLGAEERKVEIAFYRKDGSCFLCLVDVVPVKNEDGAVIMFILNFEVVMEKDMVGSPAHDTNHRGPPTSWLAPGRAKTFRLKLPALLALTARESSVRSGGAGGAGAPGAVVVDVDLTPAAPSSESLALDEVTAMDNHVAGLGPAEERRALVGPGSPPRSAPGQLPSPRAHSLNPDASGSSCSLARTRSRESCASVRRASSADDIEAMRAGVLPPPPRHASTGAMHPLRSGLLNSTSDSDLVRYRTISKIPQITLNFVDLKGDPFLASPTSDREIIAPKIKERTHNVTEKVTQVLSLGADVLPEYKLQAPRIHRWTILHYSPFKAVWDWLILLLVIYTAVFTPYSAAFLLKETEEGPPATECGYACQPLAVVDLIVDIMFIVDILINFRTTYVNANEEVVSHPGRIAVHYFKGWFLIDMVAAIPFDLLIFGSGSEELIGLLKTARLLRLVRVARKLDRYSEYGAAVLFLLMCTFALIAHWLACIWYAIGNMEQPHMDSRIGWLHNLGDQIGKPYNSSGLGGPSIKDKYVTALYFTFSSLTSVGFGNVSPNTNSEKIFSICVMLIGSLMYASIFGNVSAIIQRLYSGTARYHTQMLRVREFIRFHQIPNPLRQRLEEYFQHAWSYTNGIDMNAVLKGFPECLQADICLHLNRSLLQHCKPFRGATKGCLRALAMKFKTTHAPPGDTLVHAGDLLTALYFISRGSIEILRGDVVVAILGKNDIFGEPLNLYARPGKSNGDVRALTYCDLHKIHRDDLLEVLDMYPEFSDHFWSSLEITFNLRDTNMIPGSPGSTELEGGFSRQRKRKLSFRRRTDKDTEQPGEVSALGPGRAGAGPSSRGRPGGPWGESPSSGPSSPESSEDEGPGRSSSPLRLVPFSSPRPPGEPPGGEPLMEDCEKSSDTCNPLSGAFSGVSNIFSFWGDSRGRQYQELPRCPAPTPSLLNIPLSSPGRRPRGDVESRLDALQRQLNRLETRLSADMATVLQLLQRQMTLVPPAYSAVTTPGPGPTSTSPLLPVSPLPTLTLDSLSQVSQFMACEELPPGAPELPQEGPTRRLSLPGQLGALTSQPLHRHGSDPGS

[2] = Cytotoxicity against human KB cells; assay type: toxicity, cell-based
[3] = AUClast in Sprague-Dawley rat at 1 mg/kg, iv; assay type: ADME, organism-based; design: dose 1 mg/kg, time 0 - last, route intravenous; conditions: in vivo
Summary of the method: (§1)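 SD rats; single dose 1.0 mg/kg i.v. or 3.0 mg/kg p.o., vehicle DMSO, Tween 80, normal saline. Plasma concentration–time profiles give CL, Vss, T1/2, Cmax, Tmax, AUC0-∞ and MRT, with oral bioavailability F estimated from p.o. versus i.v. exposure. Values are the average of three runs.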

[4] = Induction of apoptosis in mouse medulloblastoma cells isolated from Ptch+/- p53-/- mouse assessed as late apoptotic cells at 10 uM measured after 24 hrs by Annexin V-FITC/propidium iodide staining based flow cytometry (reference value: 0.1%); assay type: functional, Medulloblastoma cell
[5] = molecular target: Protein smoothened (Homo sapiens) (UniProt Q99835); experiment: Displacement of BODIPY-cyclopamine from human Smo expressed in HEK293 cells at 0.1 uM measured after 10 hrs by FACS analysis; assay type: cell-based
Chain of Protein smoothened (Homo sapiens) (Q99835 whole entry): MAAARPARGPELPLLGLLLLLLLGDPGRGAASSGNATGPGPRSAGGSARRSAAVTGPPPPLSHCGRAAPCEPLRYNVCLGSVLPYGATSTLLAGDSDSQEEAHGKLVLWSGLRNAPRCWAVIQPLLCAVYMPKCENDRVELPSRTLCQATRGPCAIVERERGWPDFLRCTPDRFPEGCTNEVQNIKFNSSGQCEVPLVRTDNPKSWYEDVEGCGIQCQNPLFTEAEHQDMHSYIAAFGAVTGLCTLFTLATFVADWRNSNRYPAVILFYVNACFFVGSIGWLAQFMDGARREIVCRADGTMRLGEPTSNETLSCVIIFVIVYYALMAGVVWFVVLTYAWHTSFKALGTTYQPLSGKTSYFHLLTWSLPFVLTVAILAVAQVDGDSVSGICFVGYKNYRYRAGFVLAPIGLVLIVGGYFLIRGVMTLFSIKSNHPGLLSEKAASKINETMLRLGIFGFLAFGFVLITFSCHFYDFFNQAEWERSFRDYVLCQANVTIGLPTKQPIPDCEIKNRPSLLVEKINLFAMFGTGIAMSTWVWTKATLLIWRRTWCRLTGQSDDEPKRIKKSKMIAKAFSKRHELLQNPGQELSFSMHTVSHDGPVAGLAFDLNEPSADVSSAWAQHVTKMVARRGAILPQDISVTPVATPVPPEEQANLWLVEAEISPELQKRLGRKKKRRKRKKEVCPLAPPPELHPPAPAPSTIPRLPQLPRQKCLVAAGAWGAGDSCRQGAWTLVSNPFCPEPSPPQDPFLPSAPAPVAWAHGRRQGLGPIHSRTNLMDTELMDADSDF
Summary of the method: (§2)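 HEK293 cells on coverslips transfected with hSmo constructs and incubated with BODIPY-cyclopamine plus test drug for 10 h. After PBS wash, paraformaldehyde fixation and Triton X-100 permeabilization, cells were either analysed by FACS or DAPI-mounted for fluorescence microscopy; three experiments.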

[6] = Volume of distribution at steady state in Sprague-Dawley rat at 1 mg/kg, iv; assay type: ADME, organism-based; conditions: in vivo, read-out: Vdss; summary of the method: as §1
[7] = molecular target: Protein smoothened (Mus musculus) (UniProt P56726); experiment: Potency index, ratio of vismodegib IC50 to test compound IC50 for Smo-mediated Hh signalling pathway in mouse Shh Light2 cells; assay type: cell-based
Chain of Protein smoothened (Mus musculus) (P56726 whole entry): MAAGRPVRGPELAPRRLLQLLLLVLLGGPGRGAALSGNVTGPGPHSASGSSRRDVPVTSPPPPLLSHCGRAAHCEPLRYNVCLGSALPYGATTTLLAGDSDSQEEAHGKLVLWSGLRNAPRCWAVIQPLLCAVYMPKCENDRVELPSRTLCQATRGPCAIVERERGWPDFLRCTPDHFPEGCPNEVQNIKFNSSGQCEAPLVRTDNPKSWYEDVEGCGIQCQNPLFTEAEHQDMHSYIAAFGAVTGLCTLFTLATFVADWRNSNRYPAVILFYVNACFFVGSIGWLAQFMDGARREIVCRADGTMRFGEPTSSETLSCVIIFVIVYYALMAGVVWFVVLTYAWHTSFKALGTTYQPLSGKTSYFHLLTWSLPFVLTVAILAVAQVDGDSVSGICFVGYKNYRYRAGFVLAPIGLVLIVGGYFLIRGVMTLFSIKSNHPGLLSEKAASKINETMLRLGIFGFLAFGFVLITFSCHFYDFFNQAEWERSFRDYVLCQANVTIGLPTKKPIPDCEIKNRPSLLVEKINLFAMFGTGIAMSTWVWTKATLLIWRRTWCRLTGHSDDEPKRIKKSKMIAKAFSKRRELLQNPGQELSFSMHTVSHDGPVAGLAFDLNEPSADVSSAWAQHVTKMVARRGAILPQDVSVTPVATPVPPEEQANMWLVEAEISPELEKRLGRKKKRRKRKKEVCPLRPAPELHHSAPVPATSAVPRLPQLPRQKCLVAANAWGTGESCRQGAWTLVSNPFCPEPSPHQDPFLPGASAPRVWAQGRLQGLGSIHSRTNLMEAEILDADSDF
Summary of the method: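 Ratio of reference to test IC50, both taken from the Gli-luc dual luciferase assay in light II cells (NIH-3T3 with stable Gli-firefly reporter and Renilla vector). IC50 values are from three separate experiments.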

[8] = molecular target: Protein smoothened (Homo sapiens) (UniProt Q99835); experiment: Displacement of BODIPY-cyclopamine from human Smo expressed in HEK293 cells at 0.1 uM measured after 10 hrs by DAPI staining based fluorescence microscopic assay; assay type: cell-based; summary of the method: as §2
[9] = MRT (0 to infinity) in Sprague-Dawley rat at 1 mg/kg, iv; assay type: ADME, organism-based; conditions: in vivo; summary of the method: as §1
Mus musculus = experiment: Toxicity in athymic nude mouse implanted with mouse Ptch+/- p53-/- medulloblastoma cells assessed as body weight loss at 25 and 50 mg/kg, ip bid for 13 days; assay type: organism-based; conditions: in vivo, 312 h
Summary of the method: (§3)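 Primary Ptch+/-;p53-/- medulloblastoma passaged subcutaneously in athymic nude mice as 1 mm3 fragments in the right flank. Dosing began at 100–150 mm3: i.p. 25 or 50 mg/kg twice daily for 13 days. Calipers twice weekly, volume = L×W²/2, TGI from volume change against vehicle. Body weight tracked; tumor mean ± SEM, weight mean ± SD.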

[10] = Tmax in Sprague-Dawley rat at 3 mg/kg, po; assay type: ADME, organism-based; conditions: in vivo; summary of the method: as §1
[11] = Half life in Sprague-Dawley rat at 1 mg/kg, iv; assay type: ADME, organism-based; conditions: in vivo; summary of the method: as §1
[12] = In vivo inhibition of Smo-mediated Hh signalling pathway in athymic nude mouse implanted with mouse Ptch+/- p53-/- medulloblastoma cells assessed as suppression of Gli1-mRNA expression at 25 and 50 mg/kg, ip bid for 13 days measured 4 hrs post last dose by RT-qPCR analysis; assay type: functional, organism-based
Summary of the method: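 Nude mice bearing subcutaneous Ptch+/-;p53-/- medulloblastoma allografts dosed i.p. twice daily for 13 days. Tumors collected 4 h after the last dose for Gli1 mRNA measurement; mean ± SD.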

[13] = Oral bioavailability in Sprague-Dawley rat at 3 mg/kg; assay type: ADME, organism-based; conditions: in vivo; summary of the method: as §1
[14] = MRT (0 to infinity) in Sprague-Dawley rat at 3 mg/kg, po; assay type: ADME, organism-based; conditions: in vivo; summary of the method: as §1
Medulloblastoma cell = experiment: Antiproliferative activity against mouse medulloblastoma cells isolated from Ptch+/- p53-/- mouse measured after 72 hrs by MTS assay; assay type: functional
Summary of the method: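 Medulloblastoma cells from Ptch+/-;p53-/- allografts in nude mice, minced and collagenase-digested, grown in Neurobasal A with B-27, EGF 20 ng/ml, bFGF 20 ng/ml, nonessential amino acids and N-acetyl cysteine 60 µg/ml. Seeded in 96-well plates, treated 72 h, viability read by MTS; mean ± SD.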

[15] = molecular target: Protein smoothened (Homo sapiens) (UniProt Q99835); experiment: Antagonist activity at wild-type Smo (unknown origin) expressed in mouse Shh Light2 cells assessed as suppression of Gli-mRNA expression measured after 36 hrs by dual luciferase reporter gene assay; assay type: cell-based; conditions: in the assay text read “Gli-luciferase activity” for “Gli-mRNA expression”
Summary of the method: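 Light II cells transfected with wild-type Smo plasmid to drive Gli-luciferase, exposed to compound for 36 h, then harvested for dual luciferase reporter assay. Mean ± SD.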

[16] = Cmax in Sprague-Dawley rat at 3 mg/kg, po; assay type: ADME, organism-based; design: dose 3 mg/kg, route oral; conditions: in vivo; summary of the method: as §1
[17] = Induction of apoptosis in mouse medulloblastoma cells isolated from Ptch+/- p53-/- mouse assessed as early apoptotic cells at 10 uM measured after 24 hrs by Annexin V-FITC/propidium iodide staining based flow cytometry (reference value: 0.7%); assay type: functional, Medulloblastoma cell
[18] = molecular target: Protein smoothened (Mus musculus) (UniProt P56726); experiment: Inhibition of Smo in mouse medulloblastoma cells isolated from Ptch+/- p53-/- mouse assessed as decrease in Gli1-mRNA expression at 0.1 uM by qRT-PCR analysis
[19] = Clearance in Sprague-Dawley rat at 1 mg/kg, iv; assay type: ADME, organism-based; conditions: in vivo; summary of the method: as §1
[20] = Half life in Sprague-Dawley rat at 3 mg/kg, po; assay type: ADME, organism-based; conditions: in vivo; summary of the method: as §1
[21] = AUClast in Sprague-Dawley rat at 3 mg/kg, po; assay type: ADME, organism-based; design: dose 3 mg/kg, time 0 - last, route oral; conditions: in vivo; summary of the method: as §1
[22] = Antitumor activity against mouse Ptch+/- p53-/- medulloblastoma cells implanted in athymic nude mouse assessed as tumor growth inhibition at 25 mg/kg, ip bid for 13 days relative to control; assay type: functional; conditions: Medulloblastoma cell, 312 h, read-out: TGI; summary of the method: as §3
[23] = AUC (0 to infinity) in Sprague-Dawley rat at 1 mg/kg, iv; assay type: ADME, organism-based; design: dose 1 mg/kg, time infinity, route intravenous; conditions: in vivo; summary of the method: as §1
[24] = molecular target: Protein smoothened (Mus musculus) (UniProt P56726); experiment: Inhibition of Smo-mediated Hh signalling pathway in mouse Shh Light2 cells assessed as suppression of Gli1-mRNA expression at 0.1 uM measured after 36 hrs by RT-qPCR analysis; assay type: cell-based
[25] = AUC (0 to infinity) in Sprague-Dawley rat at 3 mg/kg, po; assay type: ADME, organism-based; design: dose 3 mg/kg, route oral, time infinity; conditions: in vivo; summary of the method: as §1
[26] = Antitumor activity against mouse Ptch+/- p53-/- medulloblastoma cells implanted in athymic nude mouse assessed as tumor growth inhibition at 50 mg/kg, ip bid for 13 days relative to control; assay type: functional; conditions: Medulloblastoma cell, 312 h, read-out: TGI; summary of the method: as §3
[27] = molecular target: Protein smoothened (Homo sapiens) (UniProt Q99835); conditions: HEK293, 5 uM
[28] = molecular target: Protein smoothened (Homo sapiens) (UniProt Q99835); conditions: HEK293, 5 uM; remark: listed apart in the source

Chain of Protein smoothened (P56726 whole entry): as above

CC(=O)Nc1nc2c(s1)C[C@@H]1[C@H](C2)[C@H]([C@@H](C)C(=O)Nc2ccc(Cl)c(-c3ccccn3)c2)CC[C@H]1C
IC50 (Protein smoothened): > 1 µM

C[C@H]1[C@@H](CC(=O)Nc2ccc(Cl)c(-c3ccccn3)c2)O[C@@H]2O[C@@]3(C)CC[C@H]4[C@H](C)CC[C@@H]1[C@@]24O3
IC50 (Protein smoothened): 0.184 µM

C[C@@H]1CC[C@@H]([C@@H](C)C(=O)Nc2ccc(Cl)c(-c3ccccn3)c2)c2nc(CN3CCOCC3)ccc21
IC50 [1]: 3.31 µM | IC50 [2]: > 20 µM | IC50 (Protein smoothened): 0.155 µM

Cc1ccc2c(n1)[C@H]([C@@H](C)C(=O)Nc1ccc(Cl)c(-c3ccccn3)c1)CC[C@H]2C
IC50 [1]: > 15 µM | IC50 [2]: 15 µM | IC50 (Protein smoothened): 0.212 µM

C[C@@H]1CC[C@@H]([C@@H](C)C(=O)Nc2ccc(Cl)c(-c3ccccn3)c2)[C@H]2CC(=O)CC[C@H]21
IC50 (Protein smoothened): 0.29 µM

C[C@H]1[C@@H](CC(=O)Nc2ccc(Cl)c(-c3ccccn3)c2)O[C@@H]2O[C@@]3(C)CC[C@H]4[C@H](C)CC[C@@H]1[C@@]24OO3
IC50 [1]: > 15 µM | IC50 [2]: 6.61 µM | IC50 (Protein smoothened): 0.241 µM

COC(=O)[C@H](C)c1ccc(C)c2ccc(C(=O)Nc3ccc(Cl)c(-c4ccccn4)c3)nc12
IC50 (Protein smoothened): 0.27 µM

C[C@@H]1CC[C@@H]([C@@H](C)C(=O)Nc2ccc(Cl)c(-c3ccccn3)c2)C2=CC(=O)CC[C@H]21
IC50 (Protein smoothened): > 1 µM

Cc1ccc2c(n1)[C@H]([C@@H](C)C(=O)Nc1ccc(Cl)c(-c3nc4ccc(OC(F)(F)F)cc4n3C)c1)CC[C@H]2C
IC50 (Protein smoothened): 0.0526 µM

Cc1ccc2c(n1)[C@H]([C@@H](C)C(=O)Nc1ccc(Cl)c(-c3nc4ccccc4n3C)c1)CC[C@H]2C
AUC(0-t) [3]: 1780 ng·h/mL | Activity [4]: 4.6% | inhibition [5]: Active | Vd [6]: 2.23 L/kg | Ratio IC50 [7]: 4 to 5 | inhibition [8]: Active | MRT inf [9]: 3.97 h | IC50 [1]: > 15 µM | Activity (Mus musculus): Non-Toxic | Tmax [10]: 0.25 h | half-life [11]: 5.95 h | inhibition [12]: Active | bioavailability [13]: 27.4% | IC50 [2]: > 20 µM | MRT inf [14]: 1.53 h | Activity (Medulloblastoma cell): Dose-dependent effect | inhibition [15]: Dose-dependent effect | Cmax [16]: 799 ng/mL | IC50 (Protein smoothened): 0.00953 µM | Activity [17]: 21.7% | inhibition [18]: Active | clearance [19]: 9.31 mL/min/kg | half-life [20]: 1.4 h | AUC(0-t) [21]: 1460 ng·h/mL | inhibition in vivo at 25 mg/kg [22]: 81.7% | AUC(0-inf) [23]: 1840 ng·h/mL | inhibition [24]: Active | AUC(0-inf) [25]: 1480 ng·h/mL | inhibition in vivo at 50 mg/kg [26]: 91.5%

Cc1ccc2c(n1)[C@H]([C@@H](C)C(=O)Nc1ccc(Cl)c(-c3nnc(-c4ccnn4C)o3)c1)CC[C@H]2C
IC50 (Protein smoothened): 0.588 µM

CC1=C2C[C@H]3[C@@H](CC=C4C[C@@H](O)CC[C@@]43C)[C@@H]2CC[C@]12O[C@@H]1C[C@H](C)CN[C@H]1[C@H]2C
inhibition [27]: Active | inhibition [28]: Active

C[C@@H]1CC[C@@H]([C@@H](C)C(=O)Nc2ccc(Cl)c(-c3ccccn3)c2)[C@H]2Cc3c(cnn3-c3ccccc3)C[C@H]21
IC50 (Protein smoothened): 0.327 µM

Cc1nc2c(s1)C[C@@H]1[C@H](C2)[C@H]([C@@H](C)C(=O)Nc2ccc(Cl)c(-c3ccccn3)c2)CC[C@H]1C
IC50 (Protein smoothened): > 1 µM

Cc1ccc2c(n1)[C@H]([C@@H](C)C(=O)Nc1ccc(Cl)c(-c3nc4cc(OC(F)(F)F)ccc4n3C)c1)CC[C@H]2C
IC50 (Protein smoothened): 0.0845 µM

Source: ChEMBL document CHEMBL3864137, “Design, Synthesis, and Pharmacological Evaluation of 2-(2,5-Dimethyl-5,6,7,8-tetrahydroquinolin-8-yl)-N-aryl Propanamides as Novel Smoothened (Smo) Antagonists” (J Med Chem, 2016)
